# A selection: hits, their analogues and other compounds. The true share with any hit is near 1.2%.
# MsrA inh: inhibits bovine methionine sulfoxide reductase A | purified bovine MsrA, absorbance read-out | inhibition, % at 15.5 µM | 0.75% of 360,000 active;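 also: 0% = vehicle wells with enzyme and 100% = reference inhibitor wells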
# procasp7 counter: counter-screen: procaspase-7 (human) activation; recombinant procaspase-7, Ac-DEVD-pNA absorbance 405 nm; D23A/D198A/D206A triple mutant, cannot self-cleave; scale: DMSO 0, 5 µM enzyme 100; activation, % at 8.5 µM; 0.093% of 330,000 active; AID 463210;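 active = percent activation above the screen-wide mean plus 3 SD, cut at about 25% in these data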
# Target sequence (P55210 whole entry D23A/D198A/D206A): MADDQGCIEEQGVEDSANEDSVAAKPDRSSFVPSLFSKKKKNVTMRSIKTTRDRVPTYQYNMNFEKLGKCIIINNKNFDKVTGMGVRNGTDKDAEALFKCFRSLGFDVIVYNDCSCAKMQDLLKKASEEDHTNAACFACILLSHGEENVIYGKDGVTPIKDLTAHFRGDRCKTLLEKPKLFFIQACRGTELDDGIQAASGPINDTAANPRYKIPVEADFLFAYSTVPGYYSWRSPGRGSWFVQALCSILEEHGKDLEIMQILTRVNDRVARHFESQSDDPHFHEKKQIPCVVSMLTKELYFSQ
#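 Test system: Procaspase-7 triple mutant (PC-7 D3A). Also added: Ac-DEVD-pNA substrate, 400 µM as added. Schedule: 1 h enzyme–compound preincubation and 2 h substrate reaction, both 25 °C. Signal: p-Nitroaniline absorbance at 405 nm, read at 0 and 120 min. Control set: low DMSO alone, high DMSO plus 5 µM PC-7.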
# proCasp3 act: procaspase-3 (human) activation | recombinant procaspase-3 D3A, Ac-DEVD-pNA absorbance 405 nm | activation, % at 8.5 µM | 0.11% of 330,000 active;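 active = activation above the mean of all tested compounds plus 3 SD, cut at about 21% in these data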;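 also: 0% = DMSO alone and 100% = DMSO wells spiked with extra 5 µM PC-3 D3A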
# Target sequence (P42574 whole entry D9A/D28A/D175A): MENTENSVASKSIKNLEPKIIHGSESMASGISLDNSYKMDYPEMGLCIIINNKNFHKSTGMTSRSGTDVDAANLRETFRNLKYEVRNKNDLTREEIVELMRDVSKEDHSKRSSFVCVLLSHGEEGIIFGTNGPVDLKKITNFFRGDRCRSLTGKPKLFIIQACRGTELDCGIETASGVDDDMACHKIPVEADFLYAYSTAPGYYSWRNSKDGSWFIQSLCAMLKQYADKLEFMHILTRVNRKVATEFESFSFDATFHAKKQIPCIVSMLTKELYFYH
#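 Assay system: Procaspase-3 D3A mutant, all three cleavage aspartates alanine. Buffer or medium: Zinc-free HEPES saline buffer with Triton X-100. Times: 1 h compound preincubation, 2 h substrate hydrolysis at 25 °C. Measured by: 405 nm absorbance of p-nitroaniline, reads at 0 and 120 min. Read-out basis: percent activation relative to control range. Replicates: singlicate.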
# bovine MsrA act: activators of bovine methionine sulfoxide reductase A | purified bovine MsrA, absorbance read-out | activation, % at 10.6 µM | 0.3% of 360,000 active | AID 602163; in the data active = activation above about 7.5%;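 also: 0% = vehicle and 100% = reference activator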
# MsrA inh confirm: bovine MsrA inhibition, confirmed; shares compounds with MsrA inh; purified bovine MsrA, absorbance read-out; inhibition, % at 15.5 µM; 41% of 2,300 active; AID 651822;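 also: coupled to thioredoxin reductase with NADPH and selenocystamine and DMSO as substrate; 0% = vehicle only and 100% = full effect of reference inhibitor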
# The depositor's hits bear a star; . = no result shown. Rule as the data show it, unless noted: active = inhibition above about 4.5%; inactive = the rest.
SMILES,MsrA inh,procasp7 counter,proCasp3 act,bovine MsrA act,MsrA inh confirm
O=C(O)c1cc(N/N=C/c2ccc(N3CCOCC3)cc2)ccc1Cl,4.8*,-8,-1,-13,5.8*
CN(C)N=Nc1nc2c(c(=O)n(C)c(=O)n2C)n1C,5.8*,1,9,-4,4
CCOC(=O)Nc1cc(=O)c([N+](=O)[O-])c(N)[nH]1,2,.,.,.,.
Nc1nc(=S)c2ncn(C3CCCC3)c2[nH]1,5.0*,.,.,2,4
C=CCN1[C@H](C)[C@H](c2ccccc2)Oc2cc(Br)ccc2S1(=O)=O,0,.,.,.,.
Nc1ccccc1SC(CC(=O)c1ccccc1)c1ccc([N+](=O)[O-])cc1 (stereo not given),2,.,.,6,.
CC1(C)CC(NNCCC#N)=CC(=[N+]2CCCC2)C1,0,-14,-17,-2,.
CCOC(=O)c1c(NC(=O)C(=O)N/N=C/c2ccc(O)c(OC)c2)sc2c1CCCCC2,5.0*,3,-8,-1,3
O=[N+]([O-])c1c(Nc2ccccc2O)cc(N2CCOCC2)c2nonc12,18*,-15,-6,-6,24*
O=C(CNSc1ccc([N+](=O)[O-])cc1[N+](=O)[O-])OCc1ccccc1,1,.,.,.,.
COC(=O)/C(=C1/Oc2cc3c(cc2S1)OCO3)C(F)(F)F,6.6*,4,0,0,7.0*
Nc1[nH]c(C(=O)c2ccc(Cl)cc2)c(-c2ccc(Br)cc2)c1C(=O)c1c[nH]c2ccc(F)cc12,1,.,.,.,.
CN(C)/C=N/c1nc2nccc(-c3ccc(F)cc3)n2n1,2,-4,-8,-3,.
O=S1(=O)CCC(N=Cc2ccc(-c3ccc(Cl)cc3)o2)C1 (stereo not given),4.8*,0,-3,-2,4
O=C(Nc1ccc(C(=O)O)cc1)/C(=C\C=C\c1ccccc1)NC(=O)c1cccc(Br)c1,5.2*,1,-3,-4,4.6*
Cc1ccc2nc(-c3ccc(CN4CCC5(CC4)CNc4ccccc45)cc3)c(-c3ccccc3)nc2c1,1,.,.,.,.
COc1ccc(N=Cc2ccc(N(CCC#N)CCC#N)cc2)cc1,4.9*,.,.,-6,4.9*
COc1ccccc1/C=C/C=N/NC(=O)c1cnccn1,7.1*,6,7,-5,5.4*
C[C@@H]1CNCCN1c1ccc(N2CCS(=O)(=O)CC2)c(C#N)c1,1,.,.,.,.
CCOC(=O)C1=C(CSc2nc3c(cc2C#N)CN(C)CC3)OC(N)=C(C#N)C1c1ccncc1 (stereo not given),2,-5,-7,-3,.
O=C(C(=O)N1CCC(CNS(=O)(=O)c2ccccc2OC(F)(F)F)CC1)c1cccs1,0,.,.,.,.
O=C(O)c1ccc(S(=O)(=O)/N=C2\C=C(Nc3ccccc3F)C(=O)c3ccccc32)cc1,46*,-7,-3,-2,47*
COc1ccc2cc(C(=O)NCc3ccccc3)c(=O)oc2c1,0,0,3,-1,.
O=S1(=O)N[C@@H](Cc2ccccc2)COc2cccc(NCCCN3CCOCC3)c21,2,.,.,.,.
N#CC(C#N)=C1NC(N)=C(C#N)C(c2ccccc2)=C1C#N,7.2*,-11,-6,-4,6.7*
SMILES,MsrA inh,procasp7 counter,proCasp3 act,bovine MsrA act,MsrA inh confirm
O=C1/C(=C\c2ccc(O)c(O)c2)N=C2CCCCCN12,2,-17,-14,-10,.
CCC(C)Nc1nc(N)c([N+](=O)[O-])c(NCCO)n1 (stereo not given),3,4,2,-5,.
Cc1ccc(CN2CC(N3CCC[C@@H]3C)CS2(=O)=O)cc1 (stereo not given in full),2,.,.,.,.
Cc1c(O)ccc(C(=O)CN2C(=O)c3ccccc3C2=O)c1O,5.7*,4,-1,-4,4
COc1cc(/C=N\NC(=O)CNC(=O)C2COc3ccccc3O2)ccc1O (stereo not given),0,3,-3,-7,.
CCC(C(=O)Nc1c(C)cccc1C)n1c(-c2ccc(=O)[nH]c2)nc2ccccc21 (stereo not given),0,.,.,.,.
O=C(N/N=C\c1ccc[nH]1)c1cncc(Br)c1,5.1*,-14,1,-1,4.6*
CC(C)NC(=S)N/N=C/c1ccc(N2CCOCC2)cc1,7.0*,10,-1,-4,5.4*
O=C(CN1C(=O)/C(=C\c2ccccc2Cl)Oc2ccccc21)NCc1cccnc1,0,14,0,-4,.
COC(=O)Cc1nnn2c1[C@H](C)[C@@H](OC)c1ccc(C(F)(F)F)cc1-2,0,.,.,.,.
COc1cccc(CNC(=O)[C@H]2CCCN2C(=O)[C@H]2CCCN2C(=O)c2ccccc2)c1,0,.,.,.,.
CC1(C)CC(N2CCCC2)=CC(=[N+]2CCCC2)C1,5.9*,-6,-10,-10,2
COC(=O)COc1ccc(/C=C2/NC(=O)N(CC(=O)OC)C2=O)cc1,5.5*,3,6,-4,5.4*
COc1cc(/C=N/NC(=O)c2cc3ccccc3[nH]2)ccc1O,8.4*,-12,-4,-1,5.9*
COc1ccc(-n2nc([N+](=O)[O-])c(=NCCCN3CCCC3=O)n2O)cc1,4.8*,-7,5,-1,0
CCN1CCCC1CNC(=O)Cn1nc(C)n2c(cc3cc(F)ccc32)c1=O (stereo not given),25*,7,5,-8,0
C[C@H]1C(C(=O)N(C)C2CCCCC2)=Cc2c(n(-c3ccc(F)cc3)c(=O)n2CCCOc2ccccc2)C=C1c1ccccc1,1,.,.,.,.
COc1ccccc1-n1c(C)cc(/C=C2\C(=N)N3N=C(CC(=O)N4CCOCC4)SC3=NC2=O)c1C,5.3*,4,4,-1,4
COc1ccc(C2NC(=S)N(Cc3ccc(Cl)cc3)C(C)=C2C(C)=O)cc1 (stereo not given),0,.,.,.,.
O=C(O)c1ccc(N2C(=O)/C(=C\c3ccccc3)N=C2c2ccccc2)cc1,1,5,3,-5,.
Cc1noc(/C=C/c2cccnc2)c1[N+](=O)[O-],5.3*,3,-1,-10,3
COC(=O)c1ccc(OCC(=O)c2ccc(O)cc2O)cc1,5.0*,1,8,-4,3
CCCCCC(=O)NNC(=S)NC(=O)c1ccccc1[N+](=O)[O-],-1,-9,7,-3,.
O=C(N/N=C/c1ccsc1)c1ccccn1,2,1,5,-8,.
CCN1CCN(c2nc(Nc3ccccc3)nc(N)c2[N+](=O)[O-])CC1,4.8*,3,-4,2,4
C[C@@H]1CN([C@H](C)CO)C(=O)c2cc(NC(=O)Nc3ccccc3)ccc2O[C@@H](C)CCCCO[C@H]1CN(C)S(C)(=O)=O,0,.,.,.,.
O=c1oc2ccccc2cc1-c1cn2cccnc2n1,5.8*,-3,4,1,5.0*

# Screening data from PubChem BioAssay.
